In ChEMBL document CHEMBL1152987, “Emergence of the quinolone resistance-mediating gene aac(6')-Ib-cr in extended-spectrum-beta-lactamase-producing Klebsiella isolates collected in Slovenia between 2000 and 2005” (2007):

Tests used:
Assay type in all cases: functional
Klebsiella [1] = assay: Antimicrobial activity against extended-spectrum-beta-lactamase-producing Klebsiella transconjugant TK9 isolate expressing quinolone resistance-mediating gene aac(6')-Ib-cr by Etest
Procedure, shortened: (§1)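 Transconjugants came from broth-free matings of Klebsiella donors with E. coli J53 Azr on brain heart infusion agar. Selection was for 24 h at 37°C on LB agar with sodium azide 150 μg/ml plus ampicillin 100, tetracycline 10, trimethoprim 25 or chloramphenicol 30 μg/ml, then replica plating ± ciprofloxacin 0.01 μg/ml. MICs were read by Etest per the manufacturer's instructions.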

Klebsiella [2] = assay: Antimicrobial activity against extended-spectrum-beta-lactamase-producing Klebsiella transconjugant TK25 isolate expressing quinolone resistance-mediating gene aac(6')-Ib-cr by Etest; procedure, shortened: as §1
Klebsiella [3] = assay: Antimicrobial activity against extended-spectrum-beta-lactamase-producing Klebsiella transconjugant TK3 isolate expressing quinolone resistance-mediating gene aac(6')-Ib-cr by Etest; procedure, shortened: as §1
Klebsiella [4] = assay: Antimicrobial activity against extended-spectrum-beta-lactamase-producing Klebsiella transconjugant TK2 isolate expressing quinolone resistance-mediating gene aac(6')-Ib-cr by Etest; procedure, shortened: as §1
Klebsiella [5] = assay: Antimicrobial activity against extended-spectrum-beta-lactamase-producing Klebsiella transconjugant TK19 isolate expressing quinolone resistance-mediating gene aac(6')-Ib-cr by Etest; procedure, shortened: as §1
Klebsiella [6] = assay: Antimicrobial activity against extended-spectrum-beta-lactamase-producing Klebsiella transconjugant TK21 isolate expressing quinolone resistance-mediating gene aac(6')-Ib-cr by Etest; procedure, shortened: as §1
Klebsiella [7] = assay: Antimicrobial activity against extended-spectrum-beta-lactamase-producing Klebsiella transconjugant TK24 isolate expressing quinolone resistance-mediating gene aac(6')-Ib-cr by Etest; procedure, shortened: as §1
Klebsiella [8] = assay: Antimicrobial activity against extended-spectrum-beta-lactamase-producing Klebsiella transconjugant TK14 isolate expressing quinolone resistance-mediating gene aac(6')-Ib-cr by Etest; procedure, shortened: as §1
Klebsiella [9] = assay: Antimicrobial activity against extended-spectrum-beta-lactamase-producing Klebsiella transconjugant TK12 isolate expressing quinolone resistance-mediating gene aac(6')-Ib-cr by Etest; procedure, shortened: as §1
Klebsiella [10] = assay: Antimicrobial activity against extended-spectrum-beta-lactamase-producing Klebsiella transconjugant TK1 isolate expressing quinolone resistance-mediating gene aac(6')-Ib-cr by Etest; procedure, shortened: as §1
Klebsiella [11] = assay: Antimicrobial activity against extended-spectrum-beta-lactamase-producing Klebsiella transconjugant TK22 isolate expressing quinolone resistance-mediating gene aac(6')-Ib-cr by Etest; procedure, shortened: as §1
Klebsiella [12] = assay: Antimicrobial activity against extended-spectrum-beta-lactamase-producing Klebsiella transconjugant TK11 isolate expressing quinolone resistance-mediating gene aac(6')-Ib-cr by Etest; procedure, shortened: as §1
Klebsiella [13] = assay: Antimicrobial activity against extended-spectrum-beta-lactamase-producing Klebsiella transconjugant TK6 isolate expressing quinolone resistance-mediating gene aac(6')-Ib-cr by Etest; procedure, shortened: as §1
Klebsiella [14] = assay: Antimicrobial activity against extended-spectrum-beta-lactamase-producing Klebsiella transconjugant TK23 isolate expressing quinolone resistance-mediating gene aac(6')-Ib-cr by Etest; procedure, shortened: as §1
Klebsiella [15] = assay: Antimicrobial activity against extended-spectrum-beta-lactamase-producing Klebsiella transconjugant TK13 isolate expressing quinolone resistance-mediating gene aac(6')-Ib-cr by Etest; procedure, shortened: as §1
Klebsiella [16] = assay: Antimicrobial activity against extended-spectrum-beta-lactamase-producing Klebsiella transconjugant TK4 isolate expressing quinolone resistance-mediating gene aac(6')-Ib-cr by Etest; procedure, shortened: as §1
Klebsiella [17] = assay: Antimicrobial activity against extended-spectrum-beta-lactamase-producing Klebsiella transconjugant TK20 isolate expressing quinolone resistance-mediating gene aac(6')-Ib-cr by Etest; procedure, shortened: as §1
Klebsiella [18] = assay: Antimicrobial activity against extended-spectrum-beta-lactamase-producing Klebsiella transconjugant TK16 isolate expressing quinolone resistance-mediating gene aac(6')-Ib-cr by Etest; procedure, shortened: as §1
Klebsiella [19] = assay: Antimicrobial activity against extended-spectrum-beta-lactamase-producing Klebsiella transconjugant TK8 isolate expressing quinolone resistance-mediating gene aac(6')-Ib-cr by Etest; procedure, shortened: as §1
Klebsiella [20] = assay: Antimicrobial activity against extended-spectrum-beta-lactamase-producing Klebsiella transconjugant TK18 isolate expressing quinolone resistance-mediating gene aac(6')-Ib-cr by Etest; procedure, shortened: as §1
Klebsiella [21] = assay: Antimicrobial activity against extended-spectrum-beta-lactamase-producing Klebsiella transconjugant TK15 isolate expressing quinolone resistance-mediating gene aac(6')-Ib-cr by Etest; procedure, shortened: as §1
Klebsiella [22] = assay: Antimicrobial activity against extended-spectrum-beta-lactamase-producing Klebsiella transconjugant TK5 isolate expressing quinolone resistance-mediating gene aac(6')-Ib-cr by Etest; procedure, shortened: as §1
Klebsiella [23] = assay: Antimicrobial activity against extended-spectrum-beta-lactamase-producing Klebsiella transconjugant TK7 isolate expressing quinolone resistance-mediating gene aac(6')-Ib-cr by Etest; procedure, shortened: as §1
Klebsiella [24] = assay: Antimicrobial activity against extended-spectrum-beta-lactamase-producing Klebsiella transconjugant TK17 isolate expressing quinolone resistance-mediating gene aac(6')-Ib-cr by Etest; procedure, shortened: as §1
Klebsiella [25] = assay: Antimicrobial activity against extended-spectrum-beta-lactamase-producing Klebsiella transconjugant TK10 isolate expressing quinolone resistance-mediating gene aac(6')-Ib-cr by Etest; procedure, shortened: as §1

Measured: MIC

O=C(O)c1cn(C2CC2)c2cc(N3CCNCC3)c(F)cc2c1=O [CIPROFLOXACIN]
0.125 µg/mL: Klebsiella [1] | Klebsiella [2] | Klebsiella [3] | Klebsiella [4] | Klebsiella [5] | Klebsiella [6] | Klebsiella [7] | Klebsiella [8] | Klebsiella [9] | Klebsiella [10] | Klebsiella [11] | Klebsiella [12] | Klebsiella [13] | Klebsiella [14] | Klebsiella [15] | Klebsiella [16] | Klebsiella [17] | Klebsiella [18] | Klebsiella [19] | Klebsiella [20] | Klebsiella [21] | Klebsiella [22] | Klebsiella [23] | Klebsiella [24] | Klebsiella [25]
